Measured values from publication PMC4051287 (Molecular cancer therapeutics, 2014).
Square brackets hold non-standard residues; d marks the D form. Peptide text beside a SMILES is read from it. * marks the point of attachment. Dolaproine = CO[C@@H]([C@@H]1CCCN1)[C@@H](C)C(=O)O; Dil = CC[C@H](C)[C@H](NC)[C@@H](CC(=O)O)OC; X1 = C[C@@H](N*)[C@@H](O)c1ccccc1; NMeV = CN[C@H](C(=O)O)C(C)C

Experiments:
Py230 tumors = assay: Therapeutic study, Py230 syngeneic tumors; format: in vivo, mice
How it was run: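 Tumors reach 5–7 mm diameter in 5–6 weeks. Test compound (MMAE conjugate) dosed at 0.2mg/kg MMAE, ~6.5 nanomoles of conjugate. Free MMAE and controls run alongside. Tumor volume followed.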

[1] = cited from earlier work

CC[C@H](C)[C@@H]([C@@H](CC(=O)N1CCC[C@H]1[C@H](OC)[C@@H](C)C(=O)N[C@H](C)[C@@H](O)c1ccccc1)OC)N(C)C(=O)[C@@H](NC(=O)[C@@H](NC)C(C)C)C(C)C [MMAE, Monomethylauristatin E] (H-[NMeV]V[Dil][Dolaproine]-X1)
final tumor mass, dose finding (Py230 tumors; Py230, MMAE at concentrations up to 0.6mg/kg): Only the tumors treated at the highest dose had a reduction in final mass
effect on tumor growth (Py230 tumors; Py230, immunocompetent mice, 0.2mg/kg MMAE): no impact on tumor growth
maximum tolerated dose [1]: 0.5 to 1.0 mg/kg
